Source: ChEMBL document CHEMBL1128171, “A series of N4-imidoethyl derivatives of 1-(2,3-dihydro-1,4-benzodioxin-5-yl)piperazine as 5-HT1A receptor ligands: synthesis and structure-affinity relationships” (J Med Chem, 1995)

How the values were obtained:
[1] = target: T1, 5-hydroxytryptamine receptor 1A (Rattus norvegicus, UniProt P19327); test: Inhibition of [3H]2-(di-N-propylamino)-8-hydroxytetralin binding to 5-HT1A receptor of rat frontal cortex homogenates; type: tissue-based
T1 sequence (P19327 whole entry): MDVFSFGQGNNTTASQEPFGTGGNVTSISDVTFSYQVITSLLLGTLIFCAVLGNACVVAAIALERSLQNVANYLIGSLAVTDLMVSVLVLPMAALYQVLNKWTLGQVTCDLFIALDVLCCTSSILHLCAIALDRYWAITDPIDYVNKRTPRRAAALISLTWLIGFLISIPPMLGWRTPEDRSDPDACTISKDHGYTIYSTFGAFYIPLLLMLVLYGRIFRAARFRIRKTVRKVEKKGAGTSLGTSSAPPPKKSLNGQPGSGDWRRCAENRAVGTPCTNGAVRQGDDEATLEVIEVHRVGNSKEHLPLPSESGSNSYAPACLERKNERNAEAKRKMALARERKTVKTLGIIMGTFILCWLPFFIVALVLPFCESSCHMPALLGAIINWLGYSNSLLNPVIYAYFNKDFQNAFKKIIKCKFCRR
Outline: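 Rat frontal cortex homogenates incubated with [3H]-8-OH-DPAT at 37 °C, pH 7.7. Four to six drug concentrations, each in triplicate; three to six assays per value. IC50 for displacement of specific binding converted to Ki by Cheng–Prusoff using radioligand concentration and Kd. Reported as pKi.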

[2] = Ionisation constant of the compound; type: ADME
Outline: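 Potentiometric titration at 37 °C (±1 °C) under nitrogen, using a glass pH electrode calibrated at pH 4, 7 and 9. 30 mg substance in 40 mL 0.1 M KCl in carbonate-free water, 0.002-0.005 M. Titrant 0.05 M NaOH added in 0.05 mL steps. pKa calculated from 5-15 curve points (pre-precipitation only) and averaged.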

SMILES	Ki [1] [nM]	pKa [2]
O=C1CCCC(=O)N1CCN1CCN(c2cccc3c2OCCO3)CC1	347	6.4
O=C1CCC(=O)N1CCN1CCN(c2cccc3c2OCCO3)CC1	110	6.16
CC1CC(=O)N(CCN2CCN(c3cccc4c3OCCO4)CC2)C1=O (configuration not stated)	151	6.16
O=C1CC2(CCCC2)CC(=O)N1CCN1CCN(c2cccc3c2OCCO3)CC1	0.708	6.51
O=C1C2CC=CCC2C(=O)N1CCN1CCN(c2cccc3c2OCCO3)CC1 (configuration not stated)	10	6.05
O=C1C2CCCCC2C(=O)N1CCN1CCN(c2cccc3c2OCCO3)CC1 (configuration not stated)		6.07
CC1(C)CC(=O)N(CCN2CCN(c3cccc4c3OCCO4)CC2)C(=O)C1	4.68	6.42

Now from value to compound:

Ki [1] [nM]	pKa [2]	SMILES
977	5.9	O=C1C=CC(=O)N1CCN1CCN(c2cccc3c2OCCO3)CC1
32.4		O=C1c2ccccc2C(=O)N1CCN1CCN(c2cccc3c2OCCO3)CC1
6.46	6.3	O=C1C2=C(CCCC2)C(=O)N1CCN1CCN(c2cccc3c2OCCO3)CC1
4.79	6.1	Cc1ccc2c(c1)C(=O)N(CCN1CCN(c3cccc4c3OCCO4)CC1)C2=O
63.1	6.3	CC1=CC(=O)N(CCN2CCN(c3cccc4c3OCCO4)CC2)C1=O
